Reference: ChEMBL document CHEMBL3244425 (J Med Chem, 1979)

What was measured:
[1] = Fraction unbound in 22% albino mouse serum at 10 uM by equilibrium dialysis method in presence of diisopropyl fluorophosphate; assay type: ADME, cell-free
serum albumin = serum albumin (Homo sapiens, UniProt P02768); assay: Binding affinity to human serum albumin at 10 uM after 12 to 20 hrs by scintillation spectrometry; assay type: ADME
In short: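 HSA as supplied (lipid under 10 mg/g), 1% (10 mg/mL) in 0.05 M buffer. Equilibrium dialysis against buffer for 12-20 h at room temperature, with 10 μM radiolabeled substrate. Free percentage is taken from the ratio of radioactivities on the two sides, then corrected for partial hydrolysis using TLC of ether extracts.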

[2] = Ratio of oxazepam level in brain to blood in albino mouse at 5 mg equivalent of oxazepam/kg after 20 mins; assay type: ADME, tissue-based
[3] = Ratio of oxazepam level in brain to blood in albino mouse at 5 mg equivalent of oxazepam/kg after 10 mins; assay type: ADME, tissue-based
Mus musculus [4] = assay: Drug excretion in albino mouse assessed as unexcreted drug at 5 mg equivalent of oxazepam/kg after 150 hrs; assay type: ADME, organism-based; settings: in vivo
[5] = Ratio of oxazepam level in brain to blood in albino mouse at 5 mg equivalent of oxazepam/kg after 1 min; assay type: ADME, tissue-based
[6] = Ratio of oxazepam level in brain to blood in albino mouse at 5 mg equivalent of oxazepam/kg after 5 mins; assay type: ADME, tissue-based
[7] = Ratio of oxazepam level in brain to blood in albino mouse at 5 mg equivalent of oxazepam/kg after 3 mins; assay type: ADME, tissue-based; settings: 0.05 h
[8] = Ratio of oxazepam level in brain to blood in albino mouse at 5 mg equivalent of oxazepam/kg after 40 mins; assay type: ADME, tissue-based
Mus musculus [9] = assay: Drug excretion in albino mouse assessed as unexcreted drug at 5 mg equivalent of oxazepam/kg after 96 hrs; assay type: ADME, organism-based; settings: in vivo
[10] = Ratio of oxazepam level in brain to blood in albino mouse at 10 mg equivalent of oxazepam/kg after 5 mins; assay type: ADME, tissue-based
[11] = Ratio of oxazepam level in brain to blood in albino mouse at 10 mg equivalent of oxazepam/kg after 30 mins; assay type: ADME, tissue-based; settings: 0.5 h
[12] = Ratio of oxazepam level in brain to blood in albino mouse at 10 mg equivalent of oxazepam/kg after 20 mins; assay type: ADME, tissue-based
[13] = Ratio of oxazepam level in brain to blood in albino mouse at 10 mg equivalent of oxazepam/kg after 3 mins; assay type: ADME, tissue-based; settings: 0.05 h
[14] = Ratio of oxazepam level in brain to blood in albino mouse at 10 mg equivalent of oxazepam/kg after 10 mins; assay type: ADME, tissue-based
Mus musculus [15] = assay: Drug excretion in albino mouse assessed as unexcreted drug at 10 mg equivalent of oxazepam/kg after 96 hrs; assay type: ADME, organism-based; settings: in vivo
[16] = Ratio of oxazepam level in brain to blood in albino mouse at 5 mg equivalent of oxazepam/kg after 2 mins; assay type: ADME, tissue-based
Mus musculus [17] = assay: Drug excretion in albino mouse assessed as unexcreted drug at 10 mg equivalent of oxazepam/kg after 100 to 150 hrs; assay type: ADME, organism-based; settings: in vivo
[18] = Ratio of oxazepam level in brain to blood in albino mouse at 10 mg equivalent of oxazepam/kg after 1 min; assay type: ADME, tissue-based
[19] = Ratio of oxazepam level in brain to blood in albino mouse at 15 mg equivalent of oxazepam/kg after 1 min; assay type: ADME, tissue-based
[20] = Ratio of oxazepam level in brain to blood in albino mouse at 15 mg equivalent of oxazepam/kg after 20 mins; assay type: ADME, tissue-based
[21] = Ratio of oxazepam level in brain to blood in albino mouse at 15 mg equivalent of oxazepam/kg after 3 mins; assay type: ADME, tissue-based; settings: 0.05 h
[22] = Ratio of oxazepam level in brain to blood in albino mouse at 15 mg equivalent of oxazepam/kg after 40 mins; assay type: ADME, tissue-based
[23] = Ratio of oxazepam level in brain to blood in albino mouse at 15 mg equivalent of oxazepam/kg after 6 mins; assay type: ADME, tissue-based; settings: 0.1 h
[24] = Ratio of oxazepam level in brain to blood in albino mouse at 15 mg equivalent of oxazepam/kg after 12 mins; assay type: ADME, tissue-based; settings: 0.2 h
Mus musculus [25] = assay: Drug excretion in albino mouse assessed as unexcreted drug at 10 mg equivalent of oxazepam/kg after 150 hrs; assay type: ADME, organism-based; settings: in vivo
[26] = Ratio of oxazepam level in brain to blood in albino mouse at 10 mg equivalent of oxazepam/kg after 6 mins; assay type: ADME, tissue-based; settings: 0.1 h
[27] = Ratio of oxazepam level in brain to blood in albino mouse at 10 mg equivalent of oxazepam/kg after 12 mins; assay type: ADME, tissue-based; settings: 0.2 h
[28] = Ratio of oxazepam level in brain to blood in albino mouse at 10 mg equivalent of oxazepam/kg after 40 mins; assay type: ADME, tissue-based
[29] = Ratio of oxazepam level in brain to blood in albino mouse at 10 mg equivalent of oxazepam/kg after 2 mins; assay type: ADME, tissue-based

serum albumin, sequence (P02768 whole entry): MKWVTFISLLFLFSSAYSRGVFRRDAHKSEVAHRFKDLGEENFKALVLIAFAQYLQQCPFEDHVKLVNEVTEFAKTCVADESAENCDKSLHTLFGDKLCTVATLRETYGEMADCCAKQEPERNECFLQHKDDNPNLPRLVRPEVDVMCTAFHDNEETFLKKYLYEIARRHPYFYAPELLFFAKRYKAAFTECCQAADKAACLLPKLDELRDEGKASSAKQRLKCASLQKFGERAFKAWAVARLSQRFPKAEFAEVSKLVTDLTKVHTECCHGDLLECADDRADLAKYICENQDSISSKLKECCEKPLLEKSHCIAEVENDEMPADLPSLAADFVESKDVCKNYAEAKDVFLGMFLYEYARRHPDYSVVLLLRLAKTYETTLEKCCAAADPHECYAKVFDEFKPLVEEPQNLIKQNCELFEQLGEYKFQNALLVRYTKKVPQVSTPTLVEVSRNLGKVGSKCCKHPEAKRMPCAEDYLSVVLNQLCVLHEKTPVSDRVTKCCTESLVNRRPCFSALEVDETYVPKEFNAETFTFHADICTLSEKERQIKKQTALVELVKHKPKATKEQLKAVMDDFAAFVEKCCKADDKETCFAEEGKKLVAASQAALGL

CC(C)C(=O)OC1N=C(c2ccccc2)c2cc(Cl)ccc2NC1=O (stereo not given)
fraction unbound at 10 µM [1]: 0.147
fraction unbound at 10 µM (serum albumin): 0.078

CC(Cc1ccccc1)C(=O)OC1N=C(c2ccccc2)c2cc(Cl)ccc2NC1=O (stereo not given)
fraction unbound at 10 µM [1]: 0.111
fraction unbound at 10 µM (serum albumin): 0.051

O=C(CCCc1ccccc1)OC1N=C(c2ccccc2)c2cc(Cl)ccc2NC1=O (stereo not given)
fraction unbound at 10 µM [1]: 0.102
fraction unbound at 10 µM (serum albumin): 0.034

CCC(CC)C(=O)OC1N=C(c2ccccc2)c2cc(Cl)ccc2NC1=O (stereo not given)
fraction unbound at 10 µM [1]: 0.038
fraction unbound at 10 µM (serum albumin): 0.06

CC(=O)OC1N=C(c2ccccc2)c2cc(Cl)ccc2NC1=O (stereo not given)
fraction unbound at 10 µM [1]: 0.285
fraction unbound at 10 µM (serum albumin): 0.246

O=C(CCCc1ccccc1)OC1N=C(c2ccccc2)c2cc(Cl)ccc2N[14C]1=O (stereo not given)
Ratio [2]: 1
Ratio [3]: 0.4
Drug recovery (Mus musculus [4]): 38%
Ratio [5]: 0.5
Ratio [6]: 0.3
Ratio [7]: 0.5
Ratio [8]: 0.9

CC(C)(Cc1ccccc1)C(=O)OC1N=C(c2ccccc2)c2cc(Cl)ccc2NC1=O (stereo not given)
fraction unbound at 10 µM [1]: 0.113
fraction unbound at 10 µM (serum albumin): 0.022

O=C(CCc1ccccc1)OC1N=C(c2ccccc2)c2cc(Cl)ccc2N[14C]1=O (stereo not given)
Drug recovery (Mus musculus [9]): 26%
Ratio [2]: 1.4
Ratio [3]: 0.5
Ratio [5]: 0.6
Ratio [6]: 0.5
Ratio [7]: 0.4
Ratio [8]: 2.2

CC(Cc1ccccc1)C(=O)OC1N=C(c2ccccc2)c2cc(Cl)ccc2N[14C]1=O (single isomer, unassigned; (-))
Ratio [2]: 2
Ratio [3]: 1.6
Ratio [6]: 1.1
Ratio [7]: 0.3
Ratio [8]: 2.1

O=C(CCc1ccccc1)OC1N=C(c2ccccc2)c2cc(Cl)ccc2NC1=O (stereo not given)
fraction unbound at 10 µM (serum albumin): 0.052

CCCC(=O)OC1N=C(c2ccccc2)c2cc(Cl)ccc2NC1=O (stereo not given)
fraction unbound at 10 µM [1]: 0.149
fraction unbound at 10 µM (serum albumin): 0.089

CC(C)(C)C(=O)OC1N=C(c2ccccc2)c2cc(Cl)ccc2N[14C]1=O (stereo not given)
Ratio [10]: 2
Ratio [11]: 2.5
Ratio [12]: 2
Ratio [13]: 1.7
Ratio [14]: 2.2
Drug recovery (Mus musculus [15]): 7%

CC(C)C(=O)OC1N=C(c2ccccc2)c2cc(Cl)ccc2N[14C]1=O (stereo not given)
Ratio [2]: 1.9
Ratio [3]: 1.8
Ratio [6]: 1.2
Ratio [16]: 0.7
Ratio [8]: 2.3

CC(C)CC(=O)OC1N=C(c2ccccc2)c2cc(Cl)ccc2NC1=O (stereo not given)
fraction unbound at 10 µM [1]: 0.067
fraction unbound at 10 µM (serum albumin): 0.093

CC(=O)OC1N=C(c2ccccc2)c2cc(Cl)ccc2N[14C]1=O (stereo not given)
Ratio [10]: 2
Drug recovery (Mus musculus [17]): 0%
Ratio [11]: 4
Ratio [18]: 4
Ratio [13]: 3.4
Ratio [14]: 2.4

CC(Cc1ccccc1)C(=O)OC1N=C(c2ccccc2)c2cc(Cl)ccc2N[14C]1=O (single isomer, unassigned; (+))
Drug recovery (Mus musculus [4]): 34%

COC(=O)CCC(=O)OC1N=C(c2ccccc2)c2cc(Cl)ccc2NC1=O (stereo not given)
fraction unbound at 10 µM [1]: 0.299
fraction unbound at 10 µM (serum albumin): 0.172

CCCC(=O)OC1N=C(c2ccccc2)c2cc(Cl)ccc2N[14C]1=O (stereo not given)
Ratio [19]: 0.2
Ratio [20]: 1.4
Ratio [21]: 0.3
Ratio [22]: 2
Ratio [23]: 0.4
Ratio [24]: 0.8

CCC(=O)OC1N=C(c2ccccc2)c2cc(Cl)ccc2N[14C]1=O (stereo not given)
Drug recovery (Mus musculus [25]): 19%
Ratio [26]: 3
Ratio [12]: 2.8
Ratio [27]: 2.4
Ratio [18]: 3.8
Ratio [13]: 2
Ratio [28]: 2.8

CCC(CC)C(=O)OC1N=C(c2ccccc2)c2cc(Cl)ccc2N[14C]1=O (stereo not given)
Ratio [10]: 0.6
Ratio [11]: 1.4
Ratio [12]: 1.1
Ratio [14]: 1
Ratio [28]: 1.7
Ratio [29]: 0.7
